The source of these data is paper PMC11776411 (Journal of Hepatocellular Carcinoma, 2025).

By IC50 is commonly meant the concentration that gives 50% inhibition.

The test system of assay [1] is Huh7 cells. Nature of the assay: MTT cell viability assay, Huh7. The assay is classed as cell-based, human. The note with it: for IC50: Homo sapiens, Huh-7, 72 h, read-out: IC50 (μM) Huh7. For orientation: Formazan colour is commonly taken as a measure of viable cells.
Assay [2] relates to LO2 cells (normal human hepatocytes). Nature of the assay: MTT cytotoxicity assay, normal liver cells LO2. It counts as cell-based. The note with it: L02, 72 h, read-out: IC50 (μM) LO2. The essentials: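 LO2 normal human hepatocytes were grown in DMEM with 10% FBS and seeded at 5×10^3 cells per well overnight. Test compound was added at 0.1, 0.3, 1, 3, 10, 30 and 100 μM for up to 72 h. Viability was read by MTT: 0.5 mg/mL for 4 h, medium removed, DMSO added, absorbance measured. Experiments were repeated at least three times.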

A further assay relates to Hep3B cells. The assay is described as follows: MTT cell viability assay, Hep3B. It counts as cell-based, human. The note with it: for IC50: Homo sapiens, Hep3B, 72 h, read-out: IC50 (μM) Hep3B.
The subject of another assay is HepG2 cells. The assay is described as follows: MTT cell viability assay, HepG2. The note with it: for IC50: Homo sapiens, HepG2, 72 h, read-out: IC50 (μM) HepG2. The assay is classed as cell-based, human.
Assay [3] relates to Huh7 cells. Nature of the assay: Ferroptosis inhibitor. The assay is classed as cell-based, human. The note with it: Huh7, co-treated with 10 μM 6c for 72 h.
The subject of assay [4] is Huh7 cells. Nature of the assay: NAC intervention experiment. The assay is classed as cell-based, human. The note with it: 5 or 10 mm N-acetylcysteine with 10 μM 6c for 24, 48, 72 h.

Turning to `C[C@H]1[C@H](OC(=O)CCC(=O)O)O[C@@H]2O[C@@]3(C)CC[C@H]4[C@H](C)CC[C@@H]1[C@@]24OO3` [AS, Artesunate], the IC50 in the assay on Huh7 cells [1] stood at 47.5 ± 1.39 µM; in assay [2], 72.3 ± 1.37 µM; in the assay with Hep3B cells it was 44.2 ± 2.16 µM; in the assay with HepG2 cells, 42.8 ± 1.44 µM. For the same compound, in the assay on Huh7 cells [1] (SI2 = IC50 LO2/IC50 Huh7), the “Selectivity Index SI 2” value is listed as 1.5. For the same compound, the “Selectivity Index SI 3” value in the assay with Hep3B cells (SI3 = IC50 LO2/IC50 Hep3B) is recorded as 1.6. In addition, the “Selectivity Index SI 1” value in the assay with HepG2 cells (SI1 = IC50 LO2/IC50 HepG2) is on record as 1.7.
As for `CNC(=O)c1cc(Oc2ccc(NC(=O)Nc3ccc(Cl)c(C(F)(F)F)c3)cc2)ccn1` [Sorafenib], the IC50 with Huh7 cells [1] stood at 3.09 ± 0.08 µM; in assay [2], 8.63 ± 0.12 µM; in the assay with HepG2 cells, 6.45 ± 0.32 µM.
As to `Clc1cccc(CN=C2Nc3ccccc3NC23CCNCC3)c1` [Liproxstatin-1], the “reversal of 6c-induced cell death” value in the assay with Huh7 cells [3] is listed as “reversed cell death in a concentration-dependent manner”.
With `CNC(=O)c1cc(Oc2ccc(N)cc2)ccn1` [Compound 1, 4-(4-aminophenoxy)-N-methyl-2-pyridinecarboxamide], the IC50 in the assay on Huh7 cells [1] and in the assay with Hep3B cells was more than 100 µM throughout.
In the case of `CC(=O)N[C@@H](CS)C(=O)O` [N-acetylcysteine], in the assay with Huh7 cells [4], the “reversal of 6c inhibition of proliferation” value was “reversed the inhibitory effect of 6c on proliferation of Huh7 cells in time- and concentration-dependent manner”.
